Several values for one entry are separate records, joined by “and”; a condition that tells them apart may be missing. Identical values can stand only once.
Experiments:
L1210 [1] = experiment: Median survival time of L1210 cell line after a dose of 5 mg/kg administered intraperitoneally on Q01Dx05 treatment schedule; type: functional, Mus musculus; settings: route intraperitoneal
In short: (§1)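 L1210 leukaemia: DBA/2 mice inoculated ip with 10^5 cells on day 0, with ip drug in 0.15 M NaCl saline on the stated schedule. The read-out was median survival time in days, with toxicity taken as survivors on day 5. T/C% = treated MST/control MST × 100; >125% is considered significant.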

Sarcoma-180 [2] = experiment: Median survival time of sarcoma 180 cell line after a dose of 10 mg/kg administered intraperitoneally on Q01Dx01 treatment schedule; type: functional, Mus musculus; settings: route intraperitoneal
In short: (§2)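 Sarcoma 180 was inoculated ip in Swiss mice (10^6 cells, day 0), and drug was given ip in 0.15 M NaCl saline. Median survival time was recorded in days; antitumor activity was expressed as treated MST over control MST ×100, significant above 125%.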

Sarcoma-180 [3] = experiment: Median survival time of sarcoma 180 cell line after a dose of 20 mg/kg administered intraperitoneally on Q01Dx01 treatment schedule; type: functional, Mus musculus; settings: route intraperitoneal; in short: as §2
P388 [4] = experiment: MST of treated animal over control when administered at a dose of 15 mg/kg intravenously on Q01Dx01 treatment schedule; type: functional, Mus musculus; settings: route intravenous
In short: (§3)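 P388 leukaemia: DBA/2 mice inoculated with 10^6 cells on day 0; treatment began day 1 at the stated route and schedule. Drug was dissolved in 0.15 M NaCl saline. The read-out was median survival time (MST, days), with toxicity taken as survivors on day 5. T/C% = treated MST/control MST × 100; ≥125% is considered significant.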

Salmonella typhimurium [5] = experiment: Mutagenesis test was performed at 60 uM concentration in Salmonella Typhimurium TA 100; type: functional, Salmonella enterica subsp. enterica serovar Typhimurium
In short: (§4)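 Salmonella typhimurium his auxotrophs TA98 and TA100 were tested by liquid suspension without metabolic activation. Overnight Oxoid nutrient broth cultures were subcultured, grown 2 h, then exposed to drug for 5 h. Cells were washed, resuspended to A650 2.50, and plated in top agar (0.6% agar, 0.6% NaCl). His+ revertants per plate were counted after 48 h at 37 °C; values are means of three assays.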

L1210 [6] = experiment: MST of treated animal over control when administered at a dose of 5 mg/kg intraperitoneally on Q01Dx05 treatment schedule in L1210 cell lines; type: functional, Mus musculus; settings: route intraperitoneal; in short: as §1
P388 [7] = experiment: MST of treated animal over control when administered at a dose of 2.5 mg/kg intraperitoneally on Q01Dx09 treatment schedule; type: functional, Mus musculus; settings: route intraperitoneal; in short: as §3
L1210 [8] = experiment: MST of treated animal over control when administered at a dose of 10 mg/kg intraperitoneally on Q01Dx05 treatment schedule in L1210 cell lines; type: functional, Mus musculus; settings: route intraperitoneal; in short: as §1
P388 [9] = experiment: Number of survivors of P388 lymphocytic leukemia cell line on day 5/ number of treated mice at a dose of 9 ip injection of 5 mg/kg on Q01Dx09 treatment schedule; 10/10; type: functional, Mus musculus; settings: route intraperitoneal
L1210 [10] = experiment: Median survival time of L1210 cell line after a dose of 5 mg/kg administered intraperitoneally on Q01Dx09 treatment schedule; type: functional, Mus musculus; settings: route intraperitoneal; in short: as §1
L1210 [11] = experiment: Median survival time of L1210 cell line after a dose of 10 mg/kg administered intraperitoneally on Q01Dx01 treatment schedule; type: functional, Mus musculus; settings: route intraperitoneal; in short: as §1
L1210 [12] = experiment: Median survival time of L1210 cell line after a dose of 2.5 mg/kg administered intraperitoneally on Q01Dx09 treatment schedule; type: functional, Mus musculus; settings: route intraperitoneal; in short: as §1
Salmonella typhimurium [13] = experiment: Mutagenesis test was performed at 0.7 uM concentration in Salmonella Typhimurium TA 100; type: functional, Salmonella enterica subsp. enterica serovar Typhimurium; in short: as §4
P388 [14] = experiment: Median survival time of P388 lymphocytic leukemia cell line after a dose of 15 mg/kg administered perorally on Q01Dx07 treatment schedule; type: functional, Mus musculus; settings: route oral; in short: as §3
B16 [15] = experiment: Number of survivors of B16 melanocarcinoma cell line on day 5/ number of treated mice at a dose of 1 ip injection of 2.5 mg/kg on Q01Dx01 treatment schedule; 10/10; type: functional, Mus musculus; settings: route intraperitoneal
P388 [16] = experiment: MST of treated animal over control when administered at a dose of 5 mg/kg intraperitoneally on Q01Dx09 treatment schedule; type: functional, Mus musculus; settings: route intraperitoneal; in short: as §3
L1210 [17] = experiment: MST of treated animal over control when administered at a dose of 15 mg/kg intraperitoneally on Q01Dx02 treatment schedule in L1210 cell lines; type: functional, Mus musculus; settings: route intraperitoneal; in short: as §1
L1210 [18] = experiment: MST of treated animal over control when administered at a dose of 20 mg/kg intraperitoneally on Q01Dx01 treatment schedule in L1210 cell lines; type: functional, Mus musculus; settings: route intraperitoneal; in short: as §1
P388 [19] = experiment: Number of survivors of P388 lymphocytic leukemia cell line on day 5/ number of treated mice at a dose of 1 i.p. injection of 10 mg/kg on Q01Dx01 treatment schedule; 10/10; type: functional, Mus musculus; settings: route intraperitoneal
P388 [20] = experiment: MST of treated animal over control when administered at a dose of 5 mg/kg intraperitoneally on Q01Dx05 treatment schedule; type: functional, Mus musculus; settings: route intraperitoneal; in short: as §3
P388 [21] = experiment: Median survival time of P388 lymphocytic leukemia cell line after a dose of 10 mg/kg administered intraperitoneally on Q04Dx03 treatment schedule; type: functional, Mus musculus; settings: route intraperitoneal; in short: as §3
P388 [22] = experiment: Number of survivors of P388 lymphocytic leukemia cell line on day 5/ number of treated mice at a dose of 7po injection of 20 mg/kg on Q01Dx07 treatment schedule; 10/10; type: functional, Mus musculus
P388 [23] = experiment: Number of survivors of P388 lymphocytic leukemia cell line on day 5/ number of treated mice at a dose of 5 ip injection of 10 mg/kg on Q01Dx05 treatment schedule; 10/10; type: functional, Mus musculus; settings: route intraperitoneal
L1210 [24] = experiment: Concentration that decreases the growth rate of the L1210 cells by 50% after 48 hr of culture; type: functional; settings: Mus musculus, L1210, 48 h; read-out: ID50 (the source's name)
In short: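 L1210 leukemia cells cultured with increasing drug concentrations for 48 h at 37 °C under 5% CO2. Percentage inhibition of control growth was fitted by least-squares linear regression against log dose, and the concentration lowering control growth by 50% was estimated from the regression equation.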

P388 [25] = experiment: MST of treated animal over control when administered at a dose of 10 mg/kg intraperitoneally on Q04Dx03 treatment schedule; type: functional, Mus musculus; settings: route intraperitoneal; in short: as §3
L1210 [26] = experiment: Number of survivors of L1210 cell line on day 5/ number of treated mice at a dose of 5ip injection of 5 mg/kg on Q01Dx05 treatment schedule; 10/10; type: functional, Mus musculus
L1210 [27] = experiment: Number of survivors of L1210 cell line on day 5/ number of treated mice at a dose of 1 i.p. injection of 20 mg/kg on Q01Dx01 treatment schedule; 10/10; type: functional, Mus musculus; settings: route intraperitoneal
Salmonella typhimurium [28] = experiment: Mutagenesis test was performed at 20 uM concentration in Salmonella Typhimurium TA 100; type: functional, Salmonella enterica subsp. enterica serovar Typhimurium; in short: as §4
L1210 [29] = experiment: Median survival time of L1210 cell line after a dose of 10 mg/kg administered intraperitoneally on Q01Dx05 treatment schedule; type: functional, Mus musculus; settings: route intraperitoneal; in short: as §1
B16 [30] = experiment: MST of treated animal over control when administered at a dose of 5 mg/kg intraperitoneally on Q01Dx01 treatment schedule in B16 melanocarcinoma cell lines; type: functional, Mus musculus; settings: route intraperitoneal
In short: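 B16 melanocarcinoma: C57Bl/6 mice implanted sc with cell suspension on day 0; single ip dose in 0.15 M NaCl saline given on day 1. Median survival time was recorded in days, with toxicity taken as survivors on day 5. T/C% = treated MST/control MST × 100; >125% is considered significant.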

O=C1C(N2CC2)=C(N2CC2)C(=O)c2ncncc21
MST (L1210 [1]): 9.1 days | MST (Sarcoma-180 [2]): 18.3 days | MST (Sarcoma-180 [3]): 19 days | T/C (P388 [4]): 139% and 114% | Revertants/plate (Salmonella typhimurium [5]): 501 | T/C (L1210 [6]): 108% | T/C (P388 [7]): 128% | T/C (L1210 [8]): 69% | Toxicity Survivors (P388 [9]): 10 | MST (L1210 [10]): 9.1 days | MST (L1210 [11]): 9.4 days | MST (L1210 [12]): 9.1 days | Revertants/plate (Salmonella typhimurium [13]): 94 | MST (P388 [14]): 7.6 days | Toxicity Survivors (B16 [15]): 10 | T/C (P388 [16]): 148% | T/C (L1210 [17]): 104% | T/C (L1210 [18]): 115% | Toxicity Survivors (P388 [19]): 10 | T/C (P388 [20]): 138% | MST (P388 [21]): 9.9 days | Toxicity Survivors (P388 [22]): 10 | Toxicity Survivors (P388 [23]): 10 | IC50 (L1210 [24]): 0.02 µg/mL and 80 nM | T/C (P388 [25]): 132% | Toxicity Survivors (L1210 [26]): 10 | Toxicity Survivors (L1210 [27]): 10 | Revertants/plate (Salmonella typhimurium [28]): 108 | MST (L1210 [29]): 9.1 days | T/C (B16 [30]): 126%

— ChEMBL document CHEMBL1122504, “Heterocyclic Quinones. 4. A new highly cytotoxic drug: 6,7-bis(1-aziridinyl)-5,8-quinazolinedione” (1983)
